# Assay outcomes from PubChem.
# A selection: hits, their analogues and other compounds. The true share with any hit is near 4.5%.
# GPR7 antagonist – blocks human GPR7 receptor signaling; P48145; GPR7-expressing cells, fluorescence antagonist assay; inhibition, % at 4.4 µM; hit rate 1.1% among 290,000; in the data active = inhibition above about 16%, passing the limit was not always enough;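 also: cells stimulated with the agonist NPW; 0% = agonist with vehicle and 100% = vehicle without agonist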
# Target sequence (P48145 whole entry, looked up): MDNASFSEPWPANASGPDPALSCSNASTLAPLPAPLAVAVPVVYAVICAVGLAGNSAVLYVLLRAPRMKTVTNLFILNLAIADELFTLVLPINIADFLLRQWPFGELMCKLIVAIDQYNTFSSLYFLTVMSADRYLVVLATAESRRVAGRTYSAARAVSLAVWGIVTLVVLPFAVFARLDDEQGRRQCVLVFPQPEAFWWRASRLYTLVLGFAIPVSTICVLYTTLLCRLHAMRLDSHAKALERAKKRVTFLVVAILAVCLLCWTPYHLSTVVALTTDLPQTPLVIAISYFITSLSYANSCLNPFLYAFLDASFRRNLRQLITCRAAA
# OX1R antag-1 – antagonists of human orexin 1 receptor; inhibition, % at 5 µM; O43613; AID 434989; hit rate 0.43% among 330,000; CHO/OX1R cells, Fluo-8 calcium fluorescence, orexin A;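 active = inhibition above its plate's threshold, mean inhibition of all tested compounds on the plate plus 3 SD, cut at about 37% in these data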;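 also: 0% = orexin A challenge wells and 100% = SB-334867-A antagonist wells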
# TAAR1 antagonist – human TAAR1 antagonism; CHO RD-HGA16 TAAR1, Fluo-8 calcium fluorescence, antagonist; inhibition, % at 3 µM; hit rate 1.5% among 360,000;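 active = inhibition above a per-plate cutoff, the mean inhibition of test compounds on that plate plus 3 SD, cut at about 49% in these data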;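 also: 0% = DMSO plus EC80 beta-PEA response and 100% = DMSO alone without agonist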
#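 System: CHO RD-HGA16 cells bearing hTAAR1. Reagent: EC80 β-phenethylamine stimulus. Schedule: seeding 17-24 h prior, 75-min 37 °C, 30-min RT dye loading. Signal: Fluo-8 intracellular calcium dye fluorescence, real-time kinetic reads. Read-out: % inhibition from peak post-agonist over basal fluorescence ratio. Benchmarks: vehicle wells and EC80 agonist wells. Replicates: n of 1.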
# TAAR1 ag – agonists of human TAAR1; Q96RJ0; CHO RD-HGA16 TAAR1, Fluo-8 calcium fluorescence; vehicle wells 0%, saturating PEA agonist 100%; activation, % at 3 µM; hit rate 0.99% among 360,000;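 active = activation above the mean activation of all test compounds in the run plus 3 SD, cut at about 38% in these data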
#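 System: CHO RD-HGA16 cells carrying human TAAR1 plus Gα16; Incubation: 17-24 h seeding, 75 min 37 °C dye, 30 min RT; Measured by: Fluo-8 fluorescence, 5 s baseline then 140 s kinetic read; Control set: DMSO and PEA EC100; Replication: single well for each compound.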
# OX1R antag-2 – antagonists of human orexin 1 receptor (OX1R). hit rate 1.8% among 330,000. OX1R-expressing cells, FRET antagonist read-out. AID 485270. O43613. inhibition, % at 6.6 µM; in the data active = inhibition mostly above about 38%, no sharp cut-off; inactive = mostly below about 40%;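 also: 0% = agonist challenge alone and 100% = reference antagonist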
# CHO parental Ca – signal in parental CHO cells, OX1R antagonist counter-screen; parental CHO-K1, ATP-induced calcium, Fluo-8 fluorescence; inhibition, % at 5.6 µM; hit rate 0.63% among 330,000; AID 463079;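 active = inhibition above that plate's mean sample inhibition plus 3 SD, cut at about 26% in these data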;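 also: 0% = ATP-challenged DMSO wells and 100% = DMSO wells without ATP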
#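 Assay system: parental CHO cells; Read-out basis: percent inhibition of ATP-evoked calcium rise, normalized to controls; Benchmarks: ATP and no-ATP DMSO wells; Compound dosing: single nominal dose of 5.6 µM per compound; Signal: Fluo-8 calcium dye fluorescence; Also added: ATP as calcium-mobilizing challenge; Repeats: singlicate.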
# An asterisk follows results filed as active; · = not tested or not shown.
SMILES,GPR7 antagonist,OX1R antag-1,TAAR1 antagonist,TAAR1 ag,OX1R antag-2,CHO parental Ca
O=C(Nc1ccc(S(=O)(=O)N2CCCC2)cc1)c1ccc(CN2CCOCC2)cc1,16,-27,11,24,12,-9
CCOC(=O)C1CCCN(S(=O)(=O)c2ccc(S(=O)(=O)N3CCCC3)cc2)C1 (centres undefined),·,10,2,5,36,37*
S=C(NCc1ccccc1)NCc1ccc2c(c1)OCO2,4,-6,9,3,2,-13
COc1cc(OC)cc(C(=O)N2CCN(C3CCC(C)CC3)CC2)c1 (centres undefined),·,·,-7,1,·,·
COc1ccc(CC2=CC(=O)c3ccccc3C2=O)cc1,-4,-4,34,6,39*,4
CC(C)(C)[C@H]1COC(=O)[C@@H](Cc2ccc(F)cc2)CC/C=C/C[C@@H](CC(=O)N[C@@H](CO)Cc2ccccc2)C(=O)N1,·,13,52*,19,20,-27
O=C(Nc1ccc(Oc2ccccc2)cc1)c1csc([C@H]2C[C@H](O)[C@@H](CO)O2)n1,·,·,68*,13,·,·
O=[N+]([O-])c1ccc(S(=O)(=O)N2CCN(c3ccc(N4CCOCC4)nn3)CC2)cc1,·,-9,-2,1,46*,-7
CCCCNC(=O)C1(C)CCCCN1C(=O)c1ccc(C)c(F)c1 (centres undefined),·,·,-14,1,·,·
O=C(O)c1cccc(CSc2nc(-c3ccc(Cl)cc3)cc(C(F)(F)F)n2)c1,-8,35,54*,5,21,12
COc1cccc(/C=N/Nc2ncnc(Cl)c2N)c1O,-1,-1,-10,2,54,-3
COc1ccccc1CNC(=O)c1cc(C2CC2)nc2c1cnn2C(C)C,·,-40,20,-1,9,-32
COc1cccc(CNC(=O)Cn2ncn3cccc3c2=O)c1OC,-5,-4,-14,1,1,-2
CC(C)(Oc1ccc(Cl)cc1)C(=O)Nc1ccncc1,9,19,-1,8,38,37*
CCc1ccc([C@@H]2CC=C(C(=O)O)[C@H](c3ccc(C)cc3)N2S(=O)(=O)c2ccc(C)cc2)cc1,·,-2,39,3,26,-6
CN(C)S(=O)(=O)c1cccc(N=c2scc(-c3ccc4c(c3)NC(=O)CO4)n2CC2CCCO2)c1 (centres undefined),9,-1,53*,27,16,10
O=C1NC[C@H](CCCCN2C[C@H](Cc3ccc(O)cc3)N(CC3CCCCC3)C(=O)C2=O)N(CCc2ccc(O)cc2)C1=O,·,·,2,1,·,·
CC(=O)N(O)CCCCCNC(=O)CCC(=O)N(O)CCCCCNC(=O)CCC(=O)N(O)CCCCCN,13,-11,-20,1,16,-2
COc1cc(CNCCc2ccccc2)cc(Cl)c1OCc1ccccc1,9,-17,39,40*,5,27
CCC(=O)OCCNc1cc(Sc2nc3ccccc3[nH]2)c2nonc2c1[N+](=O)[O-],15,30,20,11,93*,61*
COc1ccc(NC(=O)c2sc(-c3ccccc3)nc2C)c(OC)c1,-20,-3,-4,0,43*,-38
COC(=O)CCN1CCC2CC1c1cc(Cl)ccc12 (centres undefined),·,·,-4,1,·,·
CSc1cccc(NC(=O)CCCn2c(=O)c3cccn3c3cccnc32)c1,-18,1,22,5,74*,-10
COc1ccc(C(N)c2csc(Nc3ncccn3)n2)cc1 (centres undefined),·,·,-22,2,·,·
O=C(NCCN1CCCC1)C1CCC(=O)N(CCCN2CCOCC2)C1 (centres undefined),-7,-5,-27,0,0,-8
SMILES,GPR7 antagonist,OX1R antag-1,TAAR1 antagonist,TAAR1 ag,OX1R antag-2,CHO parental Ca
COc1cc(=O)oc(C=O)c1C,·,·,-9,0,·,·
COc1ccc(CN2CCNC(=O)C2CC(=O)N(C)CCCN2CCOCC2)cc1C (centres undefined),-16,-20,11,0,-2,-3
NNC(=O)c1sccc1OCc1ccc(F)cc1,-5,-35,9,7,18,-42
CCn1c(SCC(=O)Nc2nc3ccccc3s2)nnc1-c1ccc(OC)cc1,-7,-2,-9,17,34,39*
Cc1ccc(/C=N/NC(=O)c2nn(C)cc2Cl)cc1,6,-15,6,1,-3,-2
O=C(Cc1ccccc1F)NCC1(N2CCOCC2)CCCCC1,-2,-19,-6,0,8,1
COc1cccc(OCCn2cc(/C=N/NC(=O)c3ccncc3)c3ccccc32)c1,13,0,21,10,13,-4
O=C(NCc1ccccc1)C(c1ccco1)N(C(=O)c1ccccn1)c1ccccc1 (centres undefined),-4,-6,-10,-1,19,-17
O=C(c1cnc(N2CCN(c3ncccn3)CC2)c2ccccc12)N1CCN(c2ccccn2)CC1,-10,1,61*,18,9,-5
Cc1nnc(NC(=O)CN2C(=O)NC3(CCCC3)C2=O)s1,·,-5,-29,2,12,0
COc1ccc(NC(=O)CNC(=O)C2CCCCC2)cc1OC,·,2,-4,6,3,-7
O=C(CCC(=O)Nc1ccc(Br)cc1)N/N=C/c1ccccc1O,8,-17,47,38*,11,-22
CCOC(=O)[C@]12CCCC=C1N(Cc1ccccc1)C(=O)[C@H](CC(=O)NCCc1ccccc1OC)C2,·,·,-22,28,·,·
Nc1nnc(CSCc2cccc(Br)c2)s1,-2,0,-2,0,15,-4
Cc1ccc2oc3c(SCc4nc5ccccc5[nH]4)nc(C)nc3c2c1,·,-9,46,3,58*,-24
COc1cccc(Cn2nnc(C(=O)Nc3cc(Cl)ccc3OC)c2N)c1,5,13,2,1,42*,30*
C=CCOC(=O)CN1C(=O)c2ccccc2C1=O,-6,1,-17,3,4,-5
O=C(Cc1ccc(Cl)cc1)NCCc1c[nH]c2ccccc12,-6,-15,4,3,11,-8
CCN(CC)C(=O)c1ccc(S(=O)(=O)N2CCC(c3nc4ccccc4s3)CC2)cc1,-11,35,24,10,37*,14
NS(=O)(=O)c1ccc(N/N=C/c2ccc(C(=O)O)cc2)c([N+](=O)[O-])c1,-13,-8,-13,0,50*,-8
